The subject of this test is Streptococcus pyogenes. The experiment in a line: Inhibition of Streptococcus pyogenes IdeS assessed as blockade of enzyme-mediated degradation of human polyclonal immunoglobulin G by SDS-PAGE method. In outline: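 IdeS expressed in E. coli and purified, diluted in PBS pH 7.4 (1 mg/mL), preincubated 30 min at room temperature in the dark with compound in DMSO (10 mg/mL stock, 100× excess). Human polyclonal IgG (1 mg/mL in PBS) then added, 1 h at 37 °C. Samples boiled in reducing SDS sample buffer (4% SDS, 5% 2-mercaptoethanol), cleavage read on 4–20% SDS–PAGE.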

Results on 23 compounds are retold here after ChEMBL document CHEMBL1138626, “Synthesis and biological evaluation of reversible inhibitors of IdeS, a bacterial cysteine protease and virulence determinant” (Bioorg Med Chem, 2009).

Activity calls are given as the source filed them. The calls are words filed in the database; no cut-off is given here.

As to `Cc1ccc(S(=O)(=O)N[C@H](CO)CCCCN)cc1`, the outcome was inactive. For `Cc1ccc(S(=O)(=O)N[C@@H](CCCCN)C(=O)CCl)cc1` the value was “Active”.

As for `Cc1ccc(S(=O)(=O)N2C[C@@H]2C(C)C)cc1` (stereo partly drawn), the outcome was inactive.

Consider `Cc1ccc(S(=O)(=O)N[C@@H](Cc2ccccc2)C(=O)CCl)cc1`, for which the result was Active. For `Cc1ccc(S(=O)(=O)N[C@@H](CCCCN)CN=[N+]=[N-])cc1` the value was “inactive”; for `CCCC[C@H]1CN1S(=O)(=O)c1ccc(C)cc1` (stereo partly drawn), “inactive”; for `Cc1ccc(S(=O)(=O)N[C@H](CO)C(C)C)cc1`, “inactive”.

Regarding `Cc1ccc(S(=O)(=O)N[C@H](CN=[N+]=[N-])C(C)C)cc1`, the outcome was Active. Then `CCCC[C@@H](COS(=O)(=O)c1ccc(C)cc1)NS(=O)(=O)c1ccc(C)cc1`, with “inactive”; and `CCCC[C@@H](CC=O)NS(=O)(=O)c1ccc(C)cc1`, with “Active”.

Regarding `Cc1ccc(S(=O)(=O)N[C@@H](CCCCNC(=O)OC(C)(C)C)COS(=O)(=O)c2ccc(C)cc2)cc1`, the result was inactive. As for `CCCC[C@@H](CN=[N+]=[N-])NS(=O)(=O)c1ccc(C)cc1`, the outcome was Active. Then `Cc1ccc(S(=O)(=O)N[C@H](CN=[N+]=[N-])Cc2ccccc2)cc1`, with “Active”. Then `Cc1ccc(S(=O)(=O)N[C@@H](CCCCNC(=O)OC(C)(C)C)CN=[N+]=[N-])cc1`, with “inactive”; and `CCCC[C@@H](CO)NS(=O)(=O)c1ccc(C)cc1`, with “inactive”. Then `Cc1ccc(S(=O)(=O)N[C@H](CC=O)CCCCNC(=O)OC(C)(C)C)cc1`, with “Active”; and `Cc1ccc(S(=O)(=O)N[C@H](COS(=O)(=O)c2ccc(C)cc2)Cc2ccccc2)cc1`, with “inactive”; and `Cc1ccc(S(=O)(=O)NC(CC=O)C(C)C)cc1` (single isomer, unassigned), with “Active”.

For the compound `Cc1ccc(S(=O)(=O)N[C@H](COS(=O)(=O)c2ccc(C)cc2)C(C)C)cc1`, the result was inactive.

For `Cc1ccc(S(=O)(=O)N[C@H](CO)CCCCNC(=O)OC(C)(C)C)cc1`, the result was inactive.

With `Cc1ccc(S(=O)(=O)N[C@H](CO)Cc2ccccc2)cc1`, the outcome was inactive. For `Cc1ccc(S(=O)(=O)N[C@H](CC=O)Cc2ccccc2)cc1` the value was “Active”.

For `CCCC[C@@H](CC#N)NS(=O)(=O)c1ccc(C)cc1`, the result was Active.
